The record followed here is ChEMBL document CHEMBL1156920, “Structural analogues of schweinfurthin F: probing the steric, electronic, and hydrophobic properties of the D-ring substructure” (Bioorg Med Chem, 2010).

Test [1] deals with SF-295. The test is described as follows: Cytotoxicity against human SF295 cells after 44 hrs by MTT assay. The note with it: SF-295, 44 h. The test is classed as functional, cell-based. The method, boiled down: (§1)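 SF-295 cells cultured in RPMI 1640 and A549 cells in F-12, each with 10% FBS, penicillin–streptomycin, amphotericin B and L-glutamine, at 37 °C in 5% CO2. Cells were grown to 60% confluency, then treated for 44 h. Medium was replaced with medium containing 0.06 mg/mL MTT (phenol red-free RPMI for SF-295) for 4 h. Acid/Triton/isopropanol stop solution was added, plates incubated overnight at 37 °C, OD read at 540 and 650 nm, and EC50 calculated.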

Test [2] relates to A549. As to the kind of experiment: Cytotoxicity against human A549 cells after 44 hrs by MTT assay. The note with it: A549, 44 h. The test is classed as functional, cell-based. The method, boiled down:
as §1
A general note: Tetrazolium assays rely on reduction of a dye to a coloured formazan, in cell work by metabolically active cells.

For orientation: EC50 means the midpoint of the concentration-response curve. Higher therefore signals a need for much substance. For `C=CCc1c(O)cc(/C=C/c2cc3c(c(OC)c2)O[C@]2(C)CC[C@@H](O)C(C)(C)[C@H]2C3)cc1O`, the results for the EC50 in test [1] and in test [2] were 1700 nM and more than 10000 nM, respectively.

`C#CCc1c(O)cc(/C=C/c2cc3c(c(OC)c2)O[C@]2(C)CC[C@@H](O)C(C)(C)[C@H]2C3)cc1O`: the figures for the half-maximal effective concentration (EC50) in test [1] and in test [2] were 1300 nM and more than 10000 nM, respectively.

In the case of `COc1cc(/C=C/c2cc(O)c3ccoc3c2)cc2c1O[C@]1(C)CC[C@@H](O)C(C)(C)[C@H]1C2`, the figures for the EC50 in test [1] and in test [2] were 4800 nM and more than 10000 nM, respectively.

For `COc1cc(/C=C/c2cc(O)c3c(c2)OCC3)cc2c1O[C@]1(C)CC[C@@H](O)C(C)(C)[C@H]1C2`, the EC50 was 2900 nM in test [1] and more than 10000 nM in test [2].

For `COc1cc(/C=C/c2cc(O)c(CCCO)c(O)c2)cc2c1O[C@]1(C)CC[C@@H](O)C(C)(C)[C@H]1C2`, the values for the EC50 in test [1] and in test [2] were 2500 nM and more than 10000 nM, respectively.

Take `COc1cc(CCc2cc(O)c(CC=C(C)C)c(O)c2)cc2c1O[C@]1(C)CC[C@@H](O)C(C)(C)[C@H]1C2`: the results for the EC50 in test [1] and in test [2] were 2900 nM and more than 10000 nM, respectively.

In the case of `COc1cc(CCc2cc(O)c(CCC(C)C)c(O)c2)cc2c1O[C@]1(C)CC[C@@H](O)C(C)(C)[C@H]1C2`, the concentration giving a half-maximal response (EC50) was 2800 nM in test [1] and more than 10000 nM in test [2].

`CCCc1c(O)cc(/C=C/c2cc3c(c(OC)c2)O[C@]2(C)CC[C@@H](O)C(C)(C)[C@H]2C3)cc1O`: the EC50 in test [1] is 900 nM; in test [2] it was more than 10000 nM.

With `COc1cc(/C=C\c2cc(O)c(C/C=C(\C)CCC=C(C)C)c(O)c2)cc2c1O[C@]1(C)CC[C@@H](O)C(C)(C)[C@H]1C2`, the EC50 in test [1] and in test [2] was more than 10000 nM each time.
